Reference: ChEMBL document CHEMBL4368879, “Crystallographic and SAR analyses reveal the high requirements needed to selectively and potently inhibit SIRT2 deacetylase and decanoylase” (Medchemcomm, 2019)
Active and inactive are the calls of the source. The rule behind the calls is not given here.

Experiments:
[1] = target: T1, NAD-dependent protein deacetylase sirtuin-2 (Homo sapiens) (UniProt Q8IXJ6); assay: Inhibition of recombinant SIRT2 (unknown origin) using RLIK(Ac)AMC as substrate assessed as reduction in deacetylase activity at 10 uM after 2 hrs in presence of NAD+ by fluorescence assay relative to control
T1 sequence (whole entry): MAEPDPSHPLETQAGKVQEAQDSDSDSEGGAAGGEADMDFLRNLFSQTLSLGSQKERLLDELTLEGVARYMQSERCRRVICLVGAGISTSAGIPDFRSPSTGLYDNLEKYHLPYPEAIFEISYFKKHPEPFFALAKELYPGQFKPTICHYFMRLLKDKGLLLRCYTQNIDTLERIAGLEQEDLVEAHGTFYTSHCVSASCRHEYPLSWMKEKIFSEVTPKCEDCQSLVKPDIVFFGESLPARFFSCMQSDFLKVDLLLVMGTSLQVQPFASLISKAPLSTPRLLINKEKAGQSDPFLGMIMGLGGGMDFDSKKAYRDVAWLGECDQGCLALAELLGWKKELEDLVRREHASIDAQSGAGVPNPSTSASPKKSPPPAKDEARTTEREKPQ
How it was run: (§1)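 Fluorogenic sirtuin assay in 25 mM Tris–HCl pH 8.0, 150 mM NaCl, 10% glycerol. Enzyme at 0.1 μM with 10 μM substrate (RLIK(Ac)AMC or ETDK(Ca)AMC) and 400 μM NAD+, 2 h at 25 °C with shaking. Reaction stopped with a trypsin plus 4 mM nicotinamide solution, then 30 min more at 25 °C. Fluorescence read on a plate reader.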

[2] = target: T1, NAD-dependent protein deacetylase sirtuin-2 (Homo sapiens); assay: Inhibition of recombinant SIRT2 (unknown origin) using ETDK(Ca)AMC as substrate assessed as reduction in decanoylase activity at 10 uM after 2 hrs in presence of NAD+ by fluorescence assay relative to control; how it was run: as §1
[3] = target: T1, NAD-dependent protein deacetylase sirtuin-2 (Homo sapiens); assay: Inhibition of recombinant SIRT2 (unknown origin) using ETDK(Ca)AMC as substrate assessed as reduction in decanoylase activity at 100 uM after 2 hrs in presence of NAD+ by fluorescence assay relative to control; how it was run: as §1
[4] = target: T1, NAD-dependent protein deacetylase sirtuin-2 (Homo sapiens); assay: Inhibition of recombinant SIRT2 (unknown origin) using RLIK(Ac)AMC as substrate assessed as reduction in deacetylase activity at 100 uM after 2 hrs in presence of NAD+ by fluorescence assay relative to control; how it was run: as §1
[5] = target: NAD-dependent protein deacylase sirtuin-5, mitochondrial (Homo sapiens) (UniProt Q9NXA8); assay: Inhibition of recombinant SIRT5 (unknown origin) using ETDK(Ca)AMC as substrate assessed as reduction in decanoylase activity after 2 hrs in presence of NAD+ by fluorescence assay; how it was run: as §1
[6] = target: T2, NAD-dependent protein deacetylase sirtuin-2 (Homo sapiens, UniProt Q8IXJ6); assay: Inhibition of recombinant SIRT2 (unknown origin) using ETDK(Ca)AMC as substrate assessed as reduction in decanoylase activity after 2 hrs in presence of NAD+ by fluorescence assay; how it was run: as §1
T2 sequence (Q8IXJ6 whole entry): T1 sequence (whole entry)

[7] = target: T3, NAD-dependent protein deacetylase sirtuin-3, mitochondrial (Homo sapiens) (UniProt Q9NTG7); assay: Inhibition of recombinant SIRT3 (unknown origin) using RLIK(Ac)AMC as substrate assessed as reduction in deacetylase activity after 2 hrs in presence of NAD+ by fluorescence assay; how it was run: as §1
T3 sequence (whole entry): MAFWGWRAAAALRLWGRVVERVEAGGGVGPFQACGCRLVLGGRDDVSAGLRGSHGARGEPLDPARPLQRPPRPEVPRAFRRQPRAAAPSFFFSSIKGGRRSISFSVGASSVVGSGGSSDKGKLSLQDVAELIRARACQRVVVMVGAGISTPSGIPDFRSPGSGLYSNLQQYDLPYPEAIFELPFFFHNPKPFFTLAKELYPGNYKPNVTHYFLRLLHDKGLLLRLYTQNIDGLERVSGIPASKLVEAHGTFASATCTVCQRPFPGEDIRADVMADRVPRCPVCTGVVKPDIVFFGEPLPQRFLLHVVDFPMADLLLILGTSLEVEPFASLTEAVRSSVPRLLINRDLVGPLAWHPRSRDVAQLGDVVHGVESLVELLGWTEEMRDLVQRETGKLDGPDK

[8] = target: T4, NAD-dependent protein deacetylase sirtuin-1 (Homo sapiens) (UniProt Q96EB6); assay: Inhibition of recombinant SIRT1 (unknown origin) using ETDK(Ca)AMC as substrate assessed as reduction in decanoylase activity after 2 hrs in presence of NAD+ by fluorescence assay; how it was run: as §1
T4 sequence (whole entry): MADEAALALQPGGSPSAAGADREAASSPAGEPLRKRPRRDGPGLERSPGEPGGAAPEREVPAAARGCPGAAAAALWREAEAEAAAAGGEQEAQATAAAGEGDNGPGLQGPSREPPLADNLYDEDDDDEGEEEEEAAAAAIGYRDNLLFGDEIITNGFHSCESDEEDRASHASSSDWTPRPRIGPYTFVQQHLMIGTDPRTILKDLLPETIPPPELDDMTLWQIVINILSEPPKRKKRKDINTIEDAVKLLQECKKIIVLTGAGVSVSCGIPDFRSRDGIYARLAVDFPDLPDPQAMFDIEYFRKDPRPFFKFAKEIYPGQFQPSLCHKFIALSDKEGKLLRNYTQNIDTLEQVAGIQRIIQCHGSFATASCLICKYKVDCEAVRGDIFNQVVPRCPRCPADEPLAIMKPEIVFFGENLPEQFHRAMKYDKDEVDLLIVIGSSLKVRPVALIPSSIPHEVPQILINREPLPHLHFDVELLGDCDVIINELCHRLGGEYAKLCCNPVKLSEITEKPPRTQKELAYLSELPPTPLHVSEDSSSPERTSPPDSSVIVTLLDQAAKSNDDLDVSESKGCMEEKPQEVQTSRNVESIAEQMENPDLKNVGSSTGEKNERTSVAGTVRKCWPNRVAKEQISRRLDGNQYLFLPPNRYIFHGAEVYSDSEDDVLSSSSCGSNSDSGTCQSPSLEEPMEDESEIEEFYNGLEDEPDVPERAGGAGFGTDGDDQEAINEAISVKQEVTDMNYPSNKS

[9] = target: T2, NAD-dependent protein deacetylase sirtuin-2; assay: Inhibition of recombinant SIRT2 (unknown origin) using RLIK(Ac)AMC as substrate assessed as reduction in deacetylase activity after 2 hrs in presence of NAD+ by fluorescence assay; how it was run: as §1
[10] = target: T3, NAD-dependent protein deacetylase sirtuin-3, mitochondrial (Homo sapiens); assay: Inhibition of recombinant SIRT3 (unknown origin) using ETDK(Ca)AMC as substrate assessed as reduction in decanoylase activity after 2 hrs in presence of NAD+ by fluorescence assay; how it was run: as §1
[11] = target: NAD-dependent protein deacylase sirtuin-5, mitochondrial (Homo sapiens) (UniProt Q9NXA8); assay: Inhibition of recombinant SIRT5 (unknown origin) using RLIK(Ac)AMC as substrate assessed as reduction in deacetylase activity after 2 hrs in presence of NAD+ by fluorescence assay; how it was run: as §1
[12] = target: T4, NAD-dependent protein deacetylase sirtuin-1 (Homo sapiens); assay: Inhibition of recombinant SIRT1 (unknown origin) using RLIK(Ac)AMC as substrate assessed as reduction in deacetylase activity after 2 hrs in presence of NAD+ by fluorescence assay; how it was run: as §1
[13] = target: NAD-dependent protein deacylase sirtuin-6 (Homo sapiens) (UniProt Q8N6T7); assay: Inhibition of recombinant SIRT6 (unknown origin) using RLIK(Ac)AMC as substrate assessed as reduction in deacetylase activity after 2 hrs in presence of NAD+ by fluorescence assay; how it was run: as §1
[14] = target: NAD-dependent protein deacylase sirtuin-6 (Homo sapiens) (UniProt Q8N6T7); assay: Inhibition of recombinant SIRT6 (unknown origin) using ETDK(Ca)AMC as substrate assessed as reduction in decanoylase activity after 2 hrs in presence of NAD+ by fluorescence assay; how it was run: as §1

Chain of NAD-dependent protein deacylase sirtuin-6 (Homo sapiens) (Q8N6T7 whole entry): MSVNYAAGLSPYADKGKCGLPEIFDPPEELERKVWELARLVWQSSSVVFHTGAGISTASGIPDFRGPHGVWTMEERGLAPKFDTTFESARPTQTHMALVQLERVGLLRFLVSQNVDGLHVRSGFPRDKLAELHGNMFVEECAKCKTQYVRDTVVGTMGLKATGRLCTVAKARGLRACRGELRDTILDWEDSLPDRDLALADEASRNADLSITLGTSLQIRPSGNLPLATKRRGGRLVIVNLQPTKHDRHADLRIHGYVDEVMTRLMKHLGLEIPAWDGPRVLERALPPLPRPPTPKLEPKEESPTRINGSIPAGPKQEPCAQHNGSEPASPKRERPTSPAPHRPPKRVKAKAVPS
Chain of NAD-dependent protein deacylase sirtuin-5, mitochondrial (Homo sapiens) (Q9NXA8 37-310 limits assumed): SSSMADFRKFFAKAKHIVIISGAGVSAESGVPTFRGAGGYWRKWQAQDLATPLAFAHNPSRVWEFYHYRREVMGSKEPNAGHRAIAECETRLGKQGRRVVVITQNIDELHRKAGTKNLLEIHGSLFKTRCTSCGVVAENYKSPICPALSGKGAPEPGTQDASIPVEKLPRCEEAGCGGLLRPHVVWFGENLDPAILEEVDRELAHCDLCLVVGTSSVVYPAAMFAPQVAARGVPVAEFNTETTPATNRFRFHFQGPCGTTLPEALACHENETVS

| SMILES | inhibition [1] [%] | inhibition [2] [%] | inhibition [3] [%] | inhibition [4] [%] | inhibition [5] | IC50 [6] [µM] | inhibition [7] | inhibition [8] | IC50 [9] [µM] | inhibition [10] | inhibition [11] | inhibition [12] | inhibition [13] | inhibition [14] |
| --- | --- | --- | --- | --- | --- | --- | --- | --- | --- | --- | --- | --- | --- | --- |
| Cc1cc(C)nc(SCC(=O)Nc2ccc(Sc3ccc(C(F)(F)F)cc3)cc2)n1 | 28 | 18 | 42 | 51 |  |  |  |  |  |  |  |  |  |  |
| Cc1cccc(Sc2ccc(NC(=O)CSc3nc(C)cc(C)n3)cc2)c1 | 70 | 54 | 65 | 76 |  |  |  |  |  |  |  |  |  |  |
| COc1cccc(Sc2ccc(NC(=O)CSc3nc(C)cc(C)n3)cc2)c1 | 80 | 70 | 80 | 85 | inactive | 8.33 | inactive | inactive | 0.7 | inactive | inactive | inactive | inactive | inactive |
| Cc1cc(C)nc(SCC(=O)Nc2ccc(S(=O)(=O)c3ccccc3)cc2)n1 | 8 | 5 | 18 | 50 |  |  |  |  |  |  |  |  |  |  |
| Cc1cc(C)nc(SCC(=O)Nc2ccc(Sc3cccc(C(F)(F)F)c3)cc2)n1 | 72 | 72 | 77 | 82 | inactive | 17.6 | inactive | inactive | 0.85 | inactive | inactive | inactive | inactive | inactive |
| Cc1cc(C)nc(SCC(=O)Nc2ccc(Sc3ccccc3)cc2)n1 | 70 | 38 | 53 | 80 |  | 11.6 |  |  | 1.32 |  |  |  |  |  |
| Cc1cc(C)nc(SCC(=O)Nc2ccc(Sc3cccc4ccccc34)cc2)n1 | 42 | 42 | 58 | 53 |  |  |  |  |  |  |  |  |  |  |
| Cc1cc(C)nc(SCC(=O)Nc2ccc(Sc3ccc4ccccc4c3)cc2)n1 | 51 | 23 | 38 | 70 |  |  |  |  |  |  |  |  |  |  |
| Cc1ccc(Sc2ccc(NC(=O)CSc3nc(C)cc(C)n3)cc2)cc1 | 30 | 10 | 70 | 63 |  |  |  |  |  |  |  |  |  |  |
| Cc1cc(C)nc(SCC(=O)Nc2cccc(Sc3ccccc3)c2)n1 | 65 | 5 | 30 | 73 |  | 62.1 |  |  | 6.65 |  |  |  |  |  |
| Cc1cc(C)nc(SCC(=O)Nc2ccc(Sc3cccnc3)cc2)n1 | 42 | 23 | 60 | 67 |  |  |  |  |  |  |  |  |  |  |
| Cc1cc(C)nc(SCC(=O)Nc2ccc(Sc3ccsc3)cc2)n1 | 50 | 18 | 58 | 62 |  |  |  |  |  |  |  |  |  |  |
| CC(=O)c1ccc(Sc2ccc(NC(=O)CSc3nc(C)cc(C)n3)cc2)cc1 | 6 | 8 | 35 | 5 |  |  |  |  |  |  |  |  |  |  |
| Cc1cc(C)nc(SCC(=O)Nc2ccc([S+]([O-])c3ccccc3)cc2)n1 (stereo unspecified) | 5 | 4 | 23 | 40 |  |  |  |  |  |  |  |  |  |  |
| Cc1cc(C)nc(SCC(=O)Nc2ccc(Sc3ccc(OC(F)(F)F)cc3)cc2)n1 | 40 | 23 | 63 | 60 |  |  |  |  |  |  |  |  |  |  |
| COc1ccc(Sc2ccc(NC(=O)CSc3nc(C)cc(C)n3)cc2)cc1 | 55 | 20 | 58 | 65 |  |  |  |  |  |  |  |  |  |  |
| Cc1cc(C)nc(SCC(=O)Nc2cccc(COc3ccccc3)c2)n1 | 53 | 32 |  | 76 |  |  |  |  |  |  |  |  |  |  |
